In one data set the test system is Homo sapiens. Briefly: Decrease in low density lipoprotein cholesterol level in normal human at 50 to 400 […] by standard enzyme-based colorimetric assay. The format is functional, organism-based. Further details: scale not given: the % may be the effect or the level left.
For data set [1], the system named is Mus musculus. Briefly: Reduction of PTEN mRNA level in BALB/c mouse liver at 37 mg/kg, ip after 72 hrs. It is filed as functional, organism-based. On the set-up: dose 37 mg/kg.
The test system of data set [2] is Mus musculus. Briefly: Reduction of PTEN mRNA level in ip dosed BALB/c mouse liver administered twice a week for 3 weeks measured after 72 hrs of last dose. It is filed as functional. The essentials:
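Male Balb/c mice, 6 weeks old, dosed ip twice weekly for 3 weeks at 0.5, 1.5, 4.7 and 15 mg/kg (two ASOs) or 0.7, 2.3, 7.2 and 23 mg/kg (MOE control); sacrificed 72 h after last dose; ALT, liver PTEN mRNA, liver and spleen weights and body weight gain assessed; ED50 derived; errors as sd.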

The test system of data set [3] is Mus musculus. Put plainly: Hepatotoxicity in BALB/c mouse assessed as increase in liver ALT level at 66 mg/kg, ip after 72 hrs. It is filed as toxicity, organism-based. On the set-up: dose 66 mg/kg, route intraperitoneal. Conditions: in vivo. The essentials: (§1)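 Balb/c mice, 6 weeks old, n = 4 per dose group, single ip doses of 32, 66 or 100 mg/kg; killed 72 h after administration; serum ALT and liver PTEN mRNA quantified after sacrifice; errors as sd.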

The next data set concerns bEND. Put plainly: Reduction in mouse PTEN mRNA level expressed in mouse bEND cells. The format is functional, cell-based. The essentials: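 bEND mouse brain endothelial cells transfected with ASO using lipofectin; PTEN mRNA reduction measured over a dose range; IC50 taken from dose-response curves.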
Data set [4] deals with Mus musculus. Briefly: Hepatotoxicity in ip dosed BALB/c mouse assessed as increase in liver ALT level at 5 to 10 times of ED50 after 72 hrs. It is filed as toxicity, organism-based. As to conditions: in vivo.
In data set [5] the test system is Mus musculus. Briefly: Reduction of PTEN mRNA level in BALB/c mouse liver at 32 mg/kg, ip after 72 hrs. On the set-up: dose 32 mg/kg. The format is functional, organism-based. The essentials: as §1
Data set [6] concerns Mus musculus. Briefly: Reduction of PTEN mRNA level in BALB/c mouse liver at 100 mg/kg, ip after 72 hrs. It is filed as functional. The method, boiled down: as §1
Data set [7] has as its system Mus musculus. Briefly: Reduction of PTEN mRNA level in BALB/c mouse liver at 66 mg/kg, ip after 72 hrs. It is filed as functional, organism-based. Further details: dose 66 mg/kg. The method, boiled down: as §1
For data set [8], the system named is Mus musculus. Put plainly: Metabolic stability in BALB/c mouse liver assessed as antisense oligonucleotide level at 18 mg/kg. It is filed as ADME, organism-based. Further details: dose 18 mg/kg. Conditions: in vivo.
The test system of data set [9] is Mus musculus. Briefly: Reduction of PTEN level in ip dosed BALB/c mouse liver at 37 mg/kg by Western blot analysis. The format is functional, organism-based. Further details: dose 37 mg/kg. In general terms: Immunoblotting shows a protein as a band on a membrane.
The species named for data set [10] is Mus musculus. Put plainly: Binding affinity to mouse PTEN mRNA assessed as melting temperature. The method, boiled down:
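Tm of ASO–RNA duplex, i.e. melting temperature of the ASO hybridised to its complementary RNA.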

Data set [11] relates to Mus musculus. Put plainly: Reduction of PTEN mRNA level in BALB/c mouse liver at 60 mg/kg, ip after 72 hrs. It is filed as functional, organism-based. On the set-up: dose 60 mg/kg.
The subject of data set [12] is Mus musculus. Briefly: Hepatotoxicity in BALB/c mouse assessed as increase in liver ALT level at 32 mg/kg, ip after 72 hrs. It is filed as toxicity, organism-based. Further details: dose 32 mg/kg, route intraperitoneal. Conditions: in vivo. The essentials:
as §1

The subject of data set [13] is Mus musculus. Put plainly: Hepatotoxicity in BALB/c mouse assessed as increase in liver ALT level at 100 mg/kg, ip after 72 hrs. The format is toxicity, organism-based. On the set-up: dose 100 mg/kg, route intraperitoneal. Conditions: in vivo. The essentials:
as §1

The subject of data set [14] is Mus musculus. Briefly: Hepatotoxicity in BALB/c mouse assessed as increase in liver ALT level at 60 mg/kg, ip after 72 hrs. Conditions: in vivo. It is filed as toxicity, organism-based. On the set-up: dose 60 mg/kg, route intraperitoneal.
Data set [15] has as its system Mus musculus. Briefly: Reduction of PTEN mRNA level in ip dosed BALB/c mouse liver after 72 hrs. It is filed as functional.
Data set [16] concerns Mus musculus. Put plainly: Hepatotoxicity in BALB/c mouse assessed as increase in liver ALT level at 35 mg/kg, ip after 72 hrs. Conditions: in vivo.
For data set [17], the system named is Mus musculus. The data set is described as above. Conditions: in vivo. The source holds these as a separate data set.
For data set [18], the system named is Mus musculus. Briefly: Hepatotoxicity in BALB/c mouse assessed as increase in liver ALT level at 35 mg/kg, ip after 72 hrs. It is filed as toxicity, organism-based. As to conditions: in vivo. Further details: dose 35 mg/kg, route intraperitoneal. The essentials: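 Single ip injection of 35 mg/kg ASO into male Balb/c mice, 6 weeks old, n = 4 per group, saline control; sacrificed 72 h after dosing and ALT recorded; ANOVA with Tukey's post hoc test.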

The structures appear in SMILES notation. Activity calls are given as the source filed them. The rule behind the calls is not given here.

In the case of `COCCO[C@@H]1[C@H](SP(=O)(O)OC[C@H]2O[C@@H](n3cc(C)c(=O)[nH]c3=O)[C@H](OCCOC)[C@@H]2SP(=O)(O)OC[C@H]2O[C@@H](n3cc(C)c(N)nc3=O)[C@H](OCCOC)[C@@H]2SP(=O)(O)OC[C@H]2O[C@@H](n3cnc4c(N)ncnc43)C[C@@H]2SP(=O)(O)OC[C@H]2O[C@@H](n3cnc4c(=O)[nH]c(N)nc43)C[C@@H]2SP(=O)(O)OC[C@H]2O[C@@H](n3cc(C)c(=O)[nH]c3=O)C[C@@H]2SP(=O)(O)OC[C@H]2O[C@@H](n3cc(C)c(N)nc3=O)C[C@@H]2SP(=O)(O)OC[C@H]2O[C@@H](n3cc(C)c(=O)[nH]c3=O)C[C@@H]2SP(=O)(O)OC[C@H]2O[C@@H](n3cnc4c(=O)[nH]c(N)nc43)C[C@@H]2SP(=O)(O)OC[C@H]2O[C@@H](n3cc(C)c(N)nc3=O)C[C@@H]2SP(=O)(O)OC[C@H]2O[C@@H](n3cc(C)c(=O)[nH]c3=O)C[C@@H]2SP(=O)(O)OC[C@H]2O[C@@H](n3cc(C)c(=O)[nH]c3=O)C[C@@H]2SP(=O)(O)OC[C@H]2O[C@@H](n3cc(C)c(N)nc3=O)C[C@@H]2SP(=O)(O)OC[C@H]2O[C@@H](n3cnc4c(=O)[nH]c(N)nc43)[C@H](OCCOC)[C@@H]2SP(=O)(O)OC[C@@H]2O[C@H](n3cc(C)c(N)nc3=O)[C@@H](OCCOC)[C@H]2SP(=O)(O)OC[C@@H]2O[C@H](n3cnc4c(N)ncnc43)[C@@H](OCCOC)[C@H]2SP(=O)(O)OC[C@@H]2O[C@H](n3cc(C)c(N)nc3=O)[C@@H](OCCOC)[C@H]2SP(=O)(O)OC[C@@H]2O[C@H](n3cc(C)c(N)nc3=O)[C@@H](OCCOC)[C@H]2O)[C@@H](COP(=O)(O)S[C@H]2[C@@H](OCCOC)[C@H](n3cc(C)c(N)nc3=O)O[C@@H]2COP(=O)(O)S[C@H]2[C@@H](OCCOC)[C@H](n3cnc4c(=O)[nH]c(N)nc43)O[C@@H]2CO)O[C@H]1n1cc(C)c(N)nc1=O`, in the data set with Homo sapiens, the Activity was 6%.

What is called ED50 is the dose that gives a 50% effect, or the effect in half of the subjects. By IC50 is commonly meant the concentration that inhibits the measured activity by half. Regarding `Cc1cn([C@@H]2O[C@@]3(COP(O)(=S)O[C@H]4[C@H]5OC[C@]4(COP(O)(=S)O[C@H]4C[C@H](n6cc(C)c(=O)[nH]c6=O)O[C@@H]4COP(O)(=S)O[C@H]4[C@@H](O)[C@H](n6cnc7c6N=CNC7N)O[C@@H]4COP(O)(=S)O[C@H]4[C@@H](O)[C@H](n6cnc7c(=O)[nH]c(N)nc76)O[C@@H]4COP(O)(=S)O[C@H]4[C@@H](O)[C@H](n6ccc(N)nc6=O)O[C@@H]4COP(O)(=S)O[C@H]4[C@@H](O)[C@H](n6cnc7c(N)ncnc76)O[C@@H]4COP(O)(=S)O[C@H]4[C@@H](O)[C@H](n6ccc(N)nc6=O)O[C@@H]4COP(O)(=S)O[C@H]4[C@@H](O)[C@H](n6cc(C)c(=O)[nH]c6=O)O[C@@H]4COP(O)(=S)O[C@H]4[C@@H](O)[C@H](n6cnc7c(=O)[nH]c(N)nc76)O[C@@H]4COP(O)(=S)O[C@H]4[C@@H](O)[C@H](n6cnc7c(=O)[nH]c(N)nc76)O[C@@H]4COP(O)(=S)O[C@H]4[C@@H](O)[C@H](n6ccc(N)nc6=O)O[C@@H]4COP(O)(=S)O[C@H]4[C@H]6OC[C@]4(COP(O)(=S)O[C@H]4[C@H]7OC[C@]4(CO)O[C@H]7n4cc(C)c(=O)[nH]c4=O)O[C@H]6n4cc(C)c(N)nc4=O)O[C@H]5n4cc(C)c(=O)[nH]c4=O)CO[C@@H]2[C@@H]3O)c(=O)nc1N` (some centres not stated), the outcome in the data set on Mus musculus [1], with Mus musculus [5], in the data set with Mus musculus [6], with Mus musculus [7], in the data set with Mus musculus [9] and with Mus musculus [11] was Active. The ED50 with Mus musculus [2] came out at 2.1 mg/kg; in the data set on Mus musculus [15], 6 mg/kg. Besides, the Activity entry in the data set on Mus musculus [3] is listed as “Toxic”; in the data set with Mus musculus [4], “Toxic”; in the data set on Mus musculus [12], “Non-toxic”; with Mus musculus [13], “Toxic”; with Mus musculus [14], “Non-toxic”. In the data set with bEND, this compound registered an IC50 of 4.9 nM. Further, the Stability in the data set with Mus musculus [8] came to 25 µg/g. In addition, the Tm in the data set listed under Mus musculus [10] came to 60.6 °C.

For the compound `Cc1cn([C@@H]2O[C@@]3(COP(O)(=S)O[C@@H]4[C@@H](OP(O)(=S)OC[C@H]5O[C@@H](n6cc(C)c(=O)[nH]c6=O)[C@H](O)[C@@H]5OP(O)(=S)OC[C@H]5O[C@@H](n6cnc7c(=O)[nH]c(N)nc76)[C@H](O)[C@@H]5OP(O)(=S)OC[C@H]5O[C@@H](n6cnc7c(=O)[nH]c(N)nc76)[C@H](O)[C@@H]5OP(O)(=S)OC[C@H]5O[C@@H](n6ccc(N)nc6=O)[C@H](O)[C@@H]5OP(O)(=S)OC[C@H]5O[C@@H](n6cc(C)c(=O)[nH]c6=O)[C@H](O)[C@@H]5OP(O)(=S)OC[C@H]5O[C@@H](n6cnc7c(=O)[nH]c(N)nc76)[C@H](O)[C@@H]5OP(O)(=S)OC[C@H]5O[C@@H](n6ccc(N)nc6=O)[C@H](O)[C@@H]5OP(O)(=S)OC[C@H]5O[C@@H](n6cnc7c(N)ncnc76)[C@H](O)[C@@H]5OP(O)(=S)OC[C@H]5O[C@@H](n6cnc7c(=O)[nH]c(N)nc76)[C@H](O)[C@@H]5OP(O)(=S)OC[C@@]56CO[C@@H]([C@H](n7cc(C)c(N)nc7=O)O5)[C@@H]6OP(O)(=S)OC[C@@]56CO[C@@H]([C@H](n7cc(C)c(=O)[nH]c7=O)O5)[C@@H]6O)O[C@@H](n5cnc6c(N)ncnc65)[C@@H]4O)CO[C@@H]2[C@@H]3OP(O)(=S)OC[C@@]23CO[C@@H]([C@H](n4cc(C)c(=O)[nH]c4=O)O2)[C@@H]3O)c(=O)nc1N` (some centres not stated), the Activity result in the data set on Mus musculus [16], in the data set with Mus musculus [17] and with Mus musculus [18] was “Toxic” each time. For the same compound, the result in the data set with Mus musculus [1] and with Mus musculus [11] was Active.

The record behind these values is ChEMBL document CHEMBL1140861, “Short antisense oligonucleotides with novel 2'-4' conformationaly restricted nucleoside analogues show improved potency without increased toxicity in animals” (J Med Chem, 2009).
